# Measured values taken from ChEMBL document CHEMBL5724801, “EUbOPEN Chemogenomics Library - Multiplex” (2024).
# Values joined by “and” are separate entries in the source; they are usually repeats but may differ in a detail not shown here. Identical values can stand only once.
# Assays:
# Assay type in all cases: toxicity, cell-based
# [1] = system: Fibroblast; assay: Multiplex assay against human fibroblast
# Summary of the method: (§1)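 Compound was added to live cells that had been stained at seeding with Hoechst33342, BioTracker Green Microtubule Cytoskeleton Dye, MitoTracker Red and Annexin V Alexa Fluor 680, and imaging followed on a CQ1 microscope at 37°C and 5% CO2. CellPathfinder machine-learning gating divided cells into Hoechst high-intensity objects or normal cells, normal cells into healthy, pyknosed or fragmented nuclei, and pyknosed cells into mitotic or apoptotic. Tubulin, mitochondrial-mass and membrane-permeability phenotypes are per cents of healthy-nucleus cells.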
# [2] = system: HEK-293T; assay: Multiplex assay against HEK293T; conditions: human; summary of the method: as §1
# [3] = system: U2OS; assay: Multiplex assay against U2OS; conditions: human; summary of the method: as §1
# [4] = 12 h, 1 µM, compound concentration 1 uM
# [5] = 12 h, 10 µM, compound concentration 10 uM
# [6] = 24 h, 1 µM, compound concentration 1 uM
# [7] = 24 h, 10 µM, compound concentration 10 uM
# [8] = 48 h, 1 µM, compound concentration 1 uM
# [9] = 48 h, 10 µM, compound concentration 10 uM
structure (smiles),measurement,setting,value
CN1CCC(C(=O)c2cccc(NC(=O)c3c(F)cc(F)cc3F)n2)CC1,Population Apoptotic (%),[1]; [4],28% and 40%
same,Population Fragmented Nuclei (%),[1]; [4],16% and 28%
same,Population Healthy Nuclei (%),[1]; [4],64% and 53%
same,Population Hoechst High Intensity Objects (%),[1]; [4],3% and 2%
same,Population Membrane Permeable-Phenotype (%),[1]; [4],1% and 5%
same,Population Mitochondria Different-Phenotype (%),[1]; [4],4% and 10%
same,Population Mitotic Cells (%),[1]; [4],71% and 60%
same,Population Normal (%),[1]; [4],96% and 97%
same,Population Pyknosed Nuclei (%),[1]; [4],18%
same,Population Tubulin-Different-Phenotype (%),[1]; [4],28% and 43%
same,Total Cell Count,[1]; [4],153 and 142
same,Population Apoptotic (%),[1]; [5],32% and 36%
same,Population Fragmented Nuclei (%),[1]; [5],12% and 23%
same,Population Healthy Nuclei (%),[1]; [5],74% and 54%
same,Population Hoechst High Intensity Objects (%),[1]; [5],4%
same,Population Membrane Permeable-Phenotype (%),[1]; [5],1% and 6%
same,Population Mitochondria Different-Phenotype (%),[1]; [5],7% and 6%
same,Population Mitotic Cells (%),[1]; [5],67% and 63%
same,Population Normal (%),[1]; [5],95%
same,Population Pyknosed Nuclei (%),[1]; [5],13% and 22%
same,Population Tubulin-Different-Phenotype (%),[1]; [5],42% and 63%
same,Total Cell Count,[1]; [5],266 and 142
same,Population Apoptotic (%),[1]; [6],45% and 40%
same,Population Fragmented Nuclei (%),[1]; [6],12% and 34%
same,Population Healthy Nuclei (%),[1]; [6],74% and 43%
same,Population Hoechst High Intensity Objects (%),[1]; [6],1%
same,Population Membrane Permeable-Phenotype (%),[1]; [6],0% and 6%
same,Population Mitochondria Different-Phenotype (%),[1]; [6],2% and 10%
same,Population Mitotic Cells (%),[1]; [6],55% and 59%
same,Population Normal (%),[1]; [6],98%
same,Population Pyknosed Nuclei (%),[1]; [6],12% and 21%
same,Population Tubulin-Different-Phenotype (%),[1]; [6],21% and 45%
same,Total Cell Count,[1]; [6],156 and 148
same,Population Apoptotic (%),[1]; [7],54% and 37%
same,Population Fragmented Nuclei (%),[1]; [7],13% and 30%
same,Population Healthy Nuclei (%),[1]; [7],71% and 50%
same,Population Hoechst High Intensity Objects (%),[1]; [7],3% and 2%
same,Population Membrane Permeable-Phenotype (%),[1]; [7],0% and 5%
same,Population Mitochondria Different-Phenotype (%),[1]; [7],6% and 8%
same,Population Mitotic Cells (%),[1]; [7],45% and 62%
same,Population Normal (%),[1]; [7],96% and 97%
same,Population Pyknosed Nuclei (%),[1]; [7],14% and 19%
same,Population Tubulin-Different-Phenotype (%),[1]; [7],37% and 65%
same,Total Cell Count,[1]; [7],258 and 153
same,Population Apoptotic (%),[1]; [8],71% and 56%
same,Population Fragmented Nuclei (%),[1]; [8],16% and 42%
same,Population Healthy Nuclei (%),[1]; [8],74% and 46%
same,Population Hoechst High Intensity Objects (%),[1]; [8],3% and 2%
same,Population Membrane Permeable-Phenotype (%),[1]; [8],0% and 5%
same,Population Mitochondria Different-Phenotype (%),[1]; [8],1% and 5%
same,Population Mitotic Cells (%),[1]; [8],28% and 43%
same,Population Normal (%),[1]; [8],96% and 97%
same,Population Pyknosed Nuclei (%),[1]; [8],8% and 10%
same,Population Tubulin-Different-Phenotype (%),[1]; [8],25% and 67%
same,Total Cell Count,[1]; [8],164 and 156
same,Population Apoptotic (%),[1]; [9],71% and 54%
same,Population Fragmented Nuclei (%),[1]; [9],17% and 36%
same,Population Healthy Nuclei (%),[1]; [9],71% and 55%
same,Population Hoechst High Intensity Objects (%),[1]; [9],5% and 3%
same,Population Membrane Permeable-Phenotype (%),[1]; [9],0% and 3%
same,Population Mitochondria Different-Phenotype (%),[1]; [9],7% and 3%
same,Population Mitotic Cells (%),[1]; [9],28% and 45%
same,Population Normal (%),[1]; [9],94% and 96%
same,Population Pyknosed Nuclei (%),[1]; [9],10% and 7%
same,Population Tubulin-Different-Phenotype (%),[1]; [9],40% and 69%
same,Total Cell Count,[1]; [9],272 and 152
same,Population Apoptotic (%),[2]; [4],32% and 52%
same,Population Fragmented Nuclei (%),[2]; [4],5%
same,Population Healthy Nuclei (%),[2]; [4],82%
same,Population Hoechst High Intensity Objects (%),[2]; [4],8% and 7%
same,Population Membrane Permeable-Phenotype (%),[2]; [4],0%
same,Population Mitochondria Different-Phenotype (%),[2]; [4],51% and 59%
same,Population Mitotic Cells (%),[2]; [4],67% and 47%
same,Population Normal (%),[2]; [4],91% and 92%
same,Population Pyknosed Nuclei (%),[2]; [4],11% and 12%
same,Population Tubulin-Different-Phenotype (%),[2]; [4],31% and 20%
same,Total Cell Count,[2]; [4],396 and 352
same,Population Apoptotic (%),[2]; [5],52% and 53%
same,Population Fragmented Nuclei (%),[2]; [5],6%
same,Population Healthy Nuclei (%),[2]; [5],80%
same,Population Hoechst High Intensity Objects (%),[2]; [5],8% and 10%
same,Population Membrane Permeable-Phenotype (%),[2]; [5],1% and 0%
same,Population Mitochondria Different-Phenotype (%),[2]; [5],55% and 77%
same,Population Mitotic Cells (%),[2]; [5],47% and 46%
same,Population Normal (%),[2]; [5],91% and 89%
same,Population Pyknosed Nuclei (%),[2]; [5],12% and 13%
same,Population Tubulin-Different-Phenotype (%),[2]; [5],50%
same,Total Cell Count,[2]; [5],445 and 401
same,Population Apoptotic (%),[2]; [6],26% and 42%
same,Population Fragmented Nuclei (%),[2]; [6],11% and 8%
same,Population Healthy Nuclei (%),[2]; [6],74% and 83%
same,Population Hoechst High Intensity Objects (%),[2]; [6],4% and 3%
same,Population Membrane Permeable-Phenotype (%),[2]; [6],0%
same,Population Mitochondria Different-Phenotype (%),[2]; [6],30% and 39%
same,Population Mitotic Cells (%),[2]; [6],73% and 57%
same,Population Normal (%),[2]; [6],95% and 96%
same,Population Pyknosed Nuclei (%),[2]; [6],13% and 7%
same,Population Tubulin-Different-Phenotype (%),[2]; [6],20% and 17%
same,Total Cell Count,[2]; [6],504 and 478
same,Population Apoptotic (%),[2]; [7],25% and 52%
same,Population Fragmented Nuclei (%),[2]; [7],10% and 8%
same,Population Healthy Nuclei (%),[2]; [7],76% and 81%
same,Population Hoechst High Intensity Objects (%),[2]; [7],6% and 8%
same,Population Membrane Permeable-Phenotype (%),[2]; [7],0%
same,Population Mitochondria Different-Phenotype (%),[2]; [7],48% and 64%
same,Population Mitotic Cells (%),[2]; [7],75% and 47%
same,Population Normal (%),[2]; [7],93% and 91%
same,Population Pyknosed Nuclei (%),[2]; [7],13% and 9%
same,Population Tubulin-Different-Phenotype (%),[2]; [7],41% and 34%
same,Total Cell Count,[2]; [7],583 and 467
same,Population Apoptotic (%),[2]; [8],22% and 34%
same,Population Fragmented Nuclei (%),[2]; [8],11% and 9%
same,Population Healthy Nuclei (%),[2]; [8],80% and 84%
same,Population Hoechst High Intensity Objects (%),[2]; [8],3%
same,Population Membrane Permeable-Phenotype (%),[2]; [8],1%
same,Population Mitochondria Different-Phenotype (%),[2]; [8],19% and 24%
same,Population Mitotic Cells (%),[2]; [8],77% and 65%
same,Population Normal (%),[2]; [8],96%
same,Population Pyknosed Nuclei (%),[2]; [8],7% and 5%
same,Population Tubulin-Different-Phenotype (%),[2]; [8],12% and 10%
same,Total Cell Count,[2]; [8],884 and 692
same,Population Apoptotic (%),[2]; [9],30% and 28%
same,Population Fragmented Nuclei (%),[2]; [9],13% and 10%
same,Population Healthy Nuclei (%),[2]; [9],79% and 81%
same,Population Hoechst High Intensity Objects (%),[2]; [9],4% and 7%
same,Population Membrane Permeable-Phenotype (%),[2]; [9],0%
same,Population Mitochondria Different-Phenotype (%),[2]; [9],35% and 42%
same,Population Mitotic Cells (%),[2]; [9],69% and 71%
same,Population Normal (%),[2]; [9],95% and 92%
same,Population Pyknosed Nuclei (%),[2]; [9],7%
same,Population Tubulin-Different-Phenotype (%),[2]; [9],23% and 25%
same,Total Cell Count,[2]; [9],803 and 671
same,Population Apoptotic (%),[3]; [4],90% and 57%
same,Population Fragmented Nuclei (%),[3]; [4],20%
same,Population Healthy Nuclei (%),[3]; [4],70% and 71%
same,Population Hoechst High Intensity Objects (%),[3]; [4],2% and 1%
same,Population Membrane Permeable-Phenotype (%),[3]; [4],8% and 9%
same,Population Mitochondria Different-Phenotype (%),[3]; [4],3% and 11%
same,Population Normal (%),[3]; [4],97% and 98%
same,Population Pyknosed Nuclei (%),[3]; [4],9% and 7%
same,Population Tubulin-Different-Phenotype (%),[3]; [4],5% and 6%
same,Total Cell Count,[3]; [4],218 and 89
same,Population Apoptotic (%),[3]; [5],65% and 64%
same,Population Fragmented Nuclei (%),[3]; [5],27% and 14%
same,Population Healthy Nuclei (%),[3]; [5],63% and 68%
same,Population Hoechst High Intensity Objects (%),[3]; [5],1%
same,Population Membrane Permeable-Phenotype (%),[3]; [5],14% and 15%
same,Population Mitochondria Different-Phenotype (%),[3]; [5],13% and 18%
same,Population Mitotic Cells (%),[3]; [5],34% and 35%
same,Population Normal (%),[3]; [5],98%
same,Population Pyknosed Nuclei (%),[3]; [5],9% and 16%
same,Population Tubulin-Different-Phenotype (%),[3]; [5],12% and 15%
same,Total Cell Count,[3]; [5],270 and 103
same,Population Apoptotic (%),[3]; [6],85% and 72%
same,Population Fragmented Nuclei (%),[3]; [6],22% and 18%
same,Population Healthy Nuclei (%),[3]; [6],67% and 71%
same,Population Hoechst High Intensity Objects (%),[3]; [6],2% and 0%
same,Population Membrane Permeable-Phenotype (%),[3]; [6],4% and 6%
same,Population Mitochondria Different-Phenotype (%),[3]; [6],3% and 10%
same,Population Mitotic Cells (%),[3]; [6],14% and 27%
same,Population Normal (%),[3]; [6],97% and 99%
same,Population Pyknosed Nuclei (%),[3]; [6],9%
same,Population Tubulin-Different-Phenotype (%),[3]; [6],3% and 0%
same,Total Cell Count,[3]; [6],284 and 113
same,Population Apoptotic (%),[3]; [7],82% and 66%
same,Population Fragmented Nuclei (%),[3]; [7],21% and 15%
same,Population Healthy Nuclei (%),[3]; [7],68%
same,Population Hoechst High Intensity Objects (%),[3]; [7],2% and 5%
same,Population Membrane Permeable-Phenotype (%),[3]; [7],8% and 10%
same,Population Mitochondria Different-Phenotype (%),[3]; [7],9% and 15%
same,Population Mitotic Cells (%),[3]; [7],17% and 33%
same,Population Normal (%),[3]; [7],97% and 94%
same,Population Pyknosed Nuclei (%),[3]; [7],9% and 15%
same,Population Tubulin-Different-Phenotype (%),[3]; [7],5% and 10%
same,Total Cell Count,[3]; [7],298 and 126
same,Population Apoptotic (%),[3]; [8],100% and 89%
same,Population Fragmented Nuclei (%),[3]; [8],17% and 29%
same,Population Healthy Nuclei (%),[3]; [8],70% and 57%
same,Population Hoechst High Intensity Objects (%),[3]; [8],2% and 5%
same,Population Membrane Permeable-Phenotype (%),[3]; [8],4% and 12%
same,Population Mitochondria Different-Phenotype (%),[3]; [8],1% and 8%
same,Population Mitotic Cells (%),[3]; [8],0% and 10%
same,Population Normal (%),[3]; [8],97% and 94%
same,Population Pyknosed Nuclei (%),[3]; [8],11% and 13%
same,Population Tubulin-Different-Phenotype (%),[3]; [8],2% and 4%
same,Total Cell Count,[3]; [8],394 and 149
same,Population Apoptotic (%),[3]; [9],85%
same,Population Fragmented Nuclei (%),[3]; [9],18% and 15%
same,Population Healthy Nuclei (%),[3]; [9],69%
same,Population Hoechst High Intensity Objects (%),[3]; [9],3%
same,Population Membrane Permeable-Phenotype (%),[3]; [9],8% and 16%
same,Population Mitochondria Different-Phenotype (%),[3]; [9],3% and 10%
same,Population Mitotic Cells (%),[3]; [9],14%
same,Population Normal (%),[3]; [9],96%
same,Population Pyknosed Nuclei (%),[3]; [9],12% and 14%
same,Population Tubulin-Different-Phenotype (%),[3]; [9],3% and 8%
same,Total Cell Count,[3]; [9],398 and 189
